Experimental data reported in ChEMBL document CHEMBL1149086, “Antimalarial and antitumor evaluation of novel C-10 non-acetal dimers of 10beta-(2-hydroxyethyl)deoxoartemisinin” (J Med Chem, 2004).

What was measured:
Plasmodium falciparum [1] = test: In vitro antimalarial activity against Plasmodium falciparum K1 by [3H]hypoxanthine uptake; assay type: functional, organism-based
Plasmodium falciparum [2] = test: In vitro antimalarial activity against Plasmodium falciparum HB3 by [3H]hypoxanthine uptake; assay type: functional, organism-based
Jurkat = test: Inhibitory concentration against Jurkat cells; assay type: functional, cell-based; conditions: Homo sapiens
Summary of the method: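 Jurkat cells were grown in RPMI-1640 with 10% v/v FBS and 1% v/v L-glutamine at 37 °C under humidified 5% CO2, kept below 1 × 10⁶ cells/mL, with viability above 95%. Cells were plated at 1 × 10⁵/well and exposed to 10⁻¹⁰–10⁻⁴ M drug for 72 h, with final DMSO below 0.5% v/v. [³H]-thymidine (0.5 μCi/well) was added at 48 h for the final 24 h, and incorporation was read by β-scintillation counting.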

HL-60 = test: Inhibitory concentration against HL60 cells; assay type: functional, cell-based; conditions: Homo sapiens
Summary of the method: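 HL60 (2.5 × 10⁴/well) or Jurkat (1 × 10⁵/well) in RPMI-1640 with 10% FBS and 1% L-glutamine, 5% CO2, 37 °C. Exposed to 10⁻¹⁰–10⁻⁴ M for 72 h, final DMSO below 0.5% v/v. [3H]-thymidine (0.5 μCi) added for the final 24 h. Incorporation counted by β-scintillation.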

Row | Compound | IC50 (Plasmodium falciparum [1]) [nM] | IC50 (Plasmodium falciparum [2]) [nM] | IC50 (Jurkat) [nM] | IC50 (HL-60) [nM]
1 | COP(=O)(OC)OCC[C@H]1O[C@@H]2O[C@]3(C)CC[C@H]4[C@H](C)CC[C@@H]([C@H]1C)[C@@]24OO3 | 2.2 |  |  | 
2 | C[C@H]1[C@@H](CCOC(=O)c2ccc(C(=O)OCC[C@H]3O[C@@H]4O[C@]5(C)CC[C@H]6[C@H](C)CC[C@@H]([C@H]3C)[C@@]46OO5)cc2)O[C@@H]2O[C@]3(C)CC[C@H]4[C@H](C)CC[C@@H]1[C@@]24OO3 | 4.6 |  |  | 
3 | C[C@H]1[C@@H](CCOCc2ccc(COCC[C@H]3O[C@@H]4O[C@]5(C)CC[C@H]6[C@H](C)CC[C@@H]([C@H]3C)[C@@]46OO5)cc2)O[C@@H]2O[C@]3(C)CC[C@H]4[C@H](C)CC[C@@H]1[C@@]24OO3 | 2.4 |  |  | 
4 | C[C@H]1[C@@H](CCOC(=O)c2cccc(C(=O)OCC[C@H]3O[C@@H]4O[C@]5(C)CC[C@H]6[C@H](C)CC[C@@H]([C@H]3C)[C@@]46OO5)c2)O[C@@H]2O[C@]3(C)CC[C@H]4[C@H](C)CC[C@@H]1[C@@]24OO3 | 42.2 |  |  | 
5 | C[C@H]1[C@@H](CCOP(=O)(Oc2ccccc2)Oc2ccccc2)O[C@@H]2O[C@]3(C)CC[C@H]4[C@H](C)CC[C@@H]1[C@@]24OO3 | 3.1 |  |  | 
6 | C[C@H]1[C@@H](CCOC(=O)c2ccccc2C(=O)OCC[C@H]2O[C@@H]3O[C@]4(C)CC[C@H]5[C@H](C)CC[C@@H]([C@H]2C)[C@@]35OO4)O[C@@H]2O[C@]3(C)CC[C@H]4[C@H](C)CC[C@@H]1[C@@]24OO3 | 2.6 | 1.6 |  | 
7 | C[C@H]1[C@@H](CCOCc2ccccc2COCC[C@H]2O[C@@H]3O[C@]4(C)CC[C@H]5[C@H](C)CC[C@@H]([C@H]2C)[C@@]35OO4)O[C@@H]2O[C@]3(C)CC[C@H]4[C@H](C)CC[C@@H]1[C@@]24OO3 | 2.9 | 1.3 |  | 
8 | C[C@H]1[C@@H](CCOCc2cccc(COCC[C@H]3O[C@@H]4O[C@]5(C)CC[C@H]6[C@H](C)CC[C@@H]([C@H]3C)[C@@]46OO5)c2)O[C@@H]2OC3(C)CC[C@H]4[C@H](C)CC[C@@H]1[C@@]24OO3 (single isomer, unassigned) | 2.7 | 2.1 |  | 
9 | C[C@H]1[C@@H](CCOC(=O)CCCC(=O)OCC[C@H]2O[C@@H]3OC4(C)CC[C@H]5[C@H](C)CC[C@@H]([C@H]2C)[C@@]35OO4)O[C@@H]2OC3(C)CC[C@H]4[C@H](C)CC[C@@H]1[C@@]24OO3 (single isomer, unassigned) | 2.4 | 1.1 |  | 
10 | C[C@H]1[C@@H](CCOC(=O)CCC(=O)OCC[C@H]2O[C@@H]3OC4(C)CC[C@H]5[C@H](C)CC[C@@H]([C@H]2C)[C@@]35OO4)O[C@@H]2OC3(C)CC[C@H]4[C@H](C)CC[C@@H]1[C@@]24OO3 (single isomer, unassigned) | 1.8 | 1.4 |  | 
11 | C[C@@H]1CC[C@H]2[C@@H](C)C(=O)O[C@@H]3O[C@@]4(C)CC[C@@H]1[C@]32OO4 [ARTEMISININ] | 12.3 |  |  | 
12 | CC(=O)C1C(=O)C=C(C)OC1=O (stereo not given) [DEHYDROACETIC ACID] |  |  | 101000 | 1210
13 | COc1cccc2c1C(=O)c1c(O)c3c(c(O)c1C2=O)C[C@@](O)(C(=O)CO)C[C@@H]3O[C@H]1C[C@H](N)[C@H](O)[C@H](C)O1 [DOXORUBICIN] |  |  | 1700 | 510
